Converted amounts (≈) assume the structure as drawn. The source made the active and inactive calls. The rule behind the calls is not given here.
How the values were obtained:
[1] = tested on: Neurospora crassa; experiment: Antifungal activity against Neurospora crassa ATCC 9279 after 48 hrs by spectrophotometry; type: functional; settings: ATCC 9279, 48 h, read-out: MIC100
[2] = tested on: Aspergillus niger; experiment: Antifungal activity against Aspergillus niger ATCC 9029 after 48 hrs by spectrophotometry; type: functional; settings: ATCC 9029, 48 h
[3] = tested on: Saccharomyces cerevisiae; experiment: Antifungal activity against Saccharomyces cerevisiae ATCC 9763 after 48 hrs by sorbitol protection assay by spectrophotometry; type: functional; settings: ATCC 9763, 48 h; for MIC: read-out: MIC100
Method in brief: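 S. cerevisiae ATCC 9763 by the standard broth microdilution procedure, run on duplicate plates of 2-fold dilutions, one plate with 0.8 M sorbitol added to every well as osmotic support; MICs read at 2 and 7 days.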

[4] = tested on: Aspergillus fumigatus; experiment: Antifungal activity against Aspergillus fumigatus ATCC 26934 after 48 hrs by spectrophotometry; type: functional; settings: ATCC 26934, 48 h, read-out: MIC100
[5] = tested on: Aspergillus flavus; experiment: Antifungal activity against Aspergillus flavus ATCC 9170 after 48 hrs by spectrophotometry; type: functional; settings: ATCC 9170, 48 h, read-out: MIC100
[6] = tested on: Candida albicans; experiment: Antifungal activity against Candida albicans ATCC 10231 after 48 hrs by spectrophotometry; type: functional; settings: ATCC 10231, 48 h; for MIC: read-out: MIC100
[7] = tested on: Cryptococcus neoformans; experiment: Antifungal activity against Cryptococcus neoformans ATCC 32264 after 48 hrs by spectrophotometry; type: functional; settings: ATCC 32264, 48 h; for MIC: read-out: MIC100
[8] = Hemolytic effect in erythrocytes upto 120 mins by spectrophotometry; type: ADME, cell-based; settings: erythrocyte, 2 h
Method in brief: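 Heparinized human red blood cells washed three times in isotonic PBS pH 7.0, made into a 4% suspension in sterile 5% glucose. Compound from DMSO stock diluted in 5% glucose to final 188 to 9 µM; incubated at 37 °C. Released haemoglobin read at 540 nm. LC100 is the lowest concentration giving complete lysis (clearing). DMSO alone served as the vehicle control.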

[9] = tested on: Neurospora crassa; experiment: Antifungal activity against Neurospora crassa assessed as increase in thickness of hyphae relative to control at 37 uM; type: functional, organism-based
Method in brief: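 N. crassa ATCC 9279, 1 × 10^5 spores/mL, grown 24 h at 28 °C with shaking (145 rpm) in YEPD with or without 37 µM. Mycelium fixed in 4% glutaraldehyde in 0.1 M cacodylate, OsO4 and KMnO4 treated, acetone-dehydrated, Spurr-embedded; ultrathin sections stained with uranyl acetate and Reynolds solution; wall thickness measured by transmission electron microscopy.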

[10] = target: T1, Chitin synthase 1 (Saccharomyces cerevisiae S288c) (UniProt P08004); experiment: Enhancement of chitin synthase 1 activity in Saccharomyces cerevisiae assessed as increase in amount of cell wall chitin at 37 uM by calcofluor staining
T1 sequence (whole entry): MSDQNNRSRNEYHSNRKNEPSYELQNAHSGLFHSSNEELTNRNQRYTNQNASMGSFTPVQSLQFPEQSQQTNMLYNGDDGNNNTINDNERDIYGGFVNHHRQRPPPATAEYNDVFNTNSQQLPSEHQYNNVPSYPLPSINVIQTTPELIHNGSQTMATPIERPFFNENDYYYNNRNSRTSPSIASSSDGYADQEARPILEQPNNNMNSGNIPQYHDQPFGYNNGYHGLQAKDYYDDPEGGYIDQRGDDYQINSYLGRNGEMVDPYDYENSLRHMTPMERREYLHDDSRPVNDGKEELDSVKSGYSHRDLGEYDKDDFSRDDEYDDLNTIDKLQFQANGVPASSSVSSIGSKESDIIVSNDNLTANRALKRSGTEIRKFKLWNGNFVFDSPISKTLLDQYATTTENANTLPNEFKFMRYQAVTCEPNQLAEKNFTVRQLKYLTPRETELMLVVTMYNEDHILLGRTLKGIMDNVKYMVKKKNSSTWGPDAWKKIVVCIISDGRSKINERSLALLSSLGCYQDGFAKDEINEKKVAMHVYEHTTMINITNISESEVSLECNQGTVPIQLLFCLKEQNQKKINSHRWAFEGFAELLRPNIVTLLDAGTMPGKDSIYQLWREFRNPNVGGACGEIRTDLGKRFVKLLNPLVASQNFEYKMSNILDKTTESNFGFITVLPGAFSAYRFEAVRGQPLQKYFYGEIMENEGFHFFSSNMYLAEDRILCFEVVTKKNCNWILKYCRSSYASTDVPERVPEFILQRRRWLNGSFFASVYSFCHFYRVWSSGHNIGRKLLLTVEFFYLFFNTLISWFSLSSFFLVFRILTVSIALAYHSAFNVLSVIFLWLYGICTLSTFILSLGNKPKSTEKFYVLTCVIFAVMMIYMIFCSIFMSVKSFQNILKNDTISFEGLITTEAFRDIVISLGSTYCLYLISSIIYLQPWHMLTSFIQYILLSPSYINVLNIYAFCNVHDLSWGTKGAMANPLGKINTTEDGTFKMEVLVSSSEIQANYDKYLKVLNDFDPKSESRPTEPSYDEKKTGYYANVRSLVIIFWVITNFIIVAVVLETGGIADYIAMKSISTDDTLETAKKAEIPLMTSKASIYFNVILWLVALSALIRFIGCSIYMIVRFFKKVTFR
Method in brief: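 Exponentially growing S. cerevisiae ATCC 9763 in YEPD, untreated or exposed to 37 µM, washed and stained with Calcofluor white (20 µM final, 5 min, rt); fluorescence around mother and daughter cell surfaces examined by UV fluorescence microscopy, 400×, same exposure times.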

[11] = tested on: Saccharomyces cerevisiae; experiment: Effect on (1->3)-beta-D-glucan synthase-mediated [14C]-Glucose incorporation in Saccharomyces cerevisiae assessed as residual activity after 30 mins
Method in brief: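 Membrane fraction (18000g pellet) from early-log S. cerevisiae MATa trp1 ura3 leu2 his3 pep4::HIS3 nuc1::LEU2 broken with glass beads; 15 µg protein in 40 µL; compound 20 µg/assay added in MeOH; [14C]-glucose incorporation into insoluble glucan; 30 min at 30 °C, stopped with 10% TCA; duplicates; papulacandin B as standard.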

[12] = target: Chitin synthase 1 (Neurospora crassa OR74A) (UniProt P29070); experiment: Enhancement of chitin synthase 1 activity in Neurospora crassa assessed as increase in amount of cell wall chitin at 37 uM by calcofluor staining
Method in brief: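 Exponentially growing N. crassa ATCC 9279 hyphae in YEPD liquid medium, untreated or exposed to 37 µM, washed and stained with Calcofluor white (20 µM final, 5 min, rt), washed; chitin visualised as bluish fluorescence under UV by fluorescence microscopy, 400×, same exposure times.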

[13] = tested on: Saccharomyces cerevisiae; experiment: Antifungal activity against Saccharomyces cerevisiae assessed as increase in cellular leakage at 74 uM relative to sodium dodecyl sulphate at 6-48 hrs using spectrophotometry; type: functional
Method in brief: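 S. cerevisiae ATCC 9763 grown with shaking at 30 °C to early stationary phase, washed twice, diluted to (3-5) × 10^7 cells/mL in cold MOPS buffer pH 6.0; compound at final 74 µM; 2% SDS set as 100% leakage; incubated at 30 °C and sampled at 6, 12, 24 and 48 h; supernatant absorbance at 260 nm; means of at least two independent assays; Student's test.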

[14] = target: T1, Chitin synthase 1 (Saccharomyces cerevisiae S288c); experiment: Effect on chitin synthase 1-mediated incorporation of [14C]N-acetylglucosamine in Saccharomyces cerevisiae assessed as residual activity after 90 mins
[15] = target: T1, Chitin synthase 1 (Saccharomyces cerevisiae S288c); experiment: Effect on chitin synthase 1-mediated incorporation of [14C]N-Acetylglucosamine in Saccharomyces cerevisiae assessed as residual activity after 90 mins in presence of trypsin
Method in brief: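 Same S. cerevisiae membrane fraction, 30 µg protein in 50 µL; compound 20 µg/assay in MeOH; zymogen activated by trypsin (2 µL of 0.25 µg/µL, 15 min, 30 °C) then stopped with trypsin inhibitor; [14C]-N-acetylglucosamine incorporation into chitin over 90 min at 30 °C, stopped with 10% TCA; duplicates; nikkomycin Z as reference.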

[16] = target: Chitin synthase 1 (Neurospora crassa OR74A) (UniProt P29070); experiment: Enhancement of chitin synthase 1 activity in Neurospora crassa assessed as increase in cell wall thickness at 37 uM by transmission electron microscopy
[17] = tested on: Saccharomyces cerevisiae; experiment: Antifungal activity against Saccharomyces cerevisiae assessed as binding to membrane ergosterol in presence of exogenous ergosterol; type: functional, organism-based
[18] = target: T1, Chitin synthase 1 (Saccharomyces cerevisiae S288c); experiment: Enhancement of chitin synthase 1 activity in Saccharomyces cerevisiae assessed as increase in amount of cell wall chitin at 100 mg by Reissig method
Method in brief: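 Untreated and 37 µM-treated S. cerevisiae cells (100 mg each) extracted with 6% KOH for 90 min, digested with chitinase and glusulase; N-acetylglucosamine measured by the Reissig reaction (potassium tetraborate, boiling 3 min, DMAB 20 min at 36-38 °C), absorbance at 585 nm; NAG as standard.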

Chitin synthase 1 (Neurospora crassa OR74A), sequence (P29070 whole entry): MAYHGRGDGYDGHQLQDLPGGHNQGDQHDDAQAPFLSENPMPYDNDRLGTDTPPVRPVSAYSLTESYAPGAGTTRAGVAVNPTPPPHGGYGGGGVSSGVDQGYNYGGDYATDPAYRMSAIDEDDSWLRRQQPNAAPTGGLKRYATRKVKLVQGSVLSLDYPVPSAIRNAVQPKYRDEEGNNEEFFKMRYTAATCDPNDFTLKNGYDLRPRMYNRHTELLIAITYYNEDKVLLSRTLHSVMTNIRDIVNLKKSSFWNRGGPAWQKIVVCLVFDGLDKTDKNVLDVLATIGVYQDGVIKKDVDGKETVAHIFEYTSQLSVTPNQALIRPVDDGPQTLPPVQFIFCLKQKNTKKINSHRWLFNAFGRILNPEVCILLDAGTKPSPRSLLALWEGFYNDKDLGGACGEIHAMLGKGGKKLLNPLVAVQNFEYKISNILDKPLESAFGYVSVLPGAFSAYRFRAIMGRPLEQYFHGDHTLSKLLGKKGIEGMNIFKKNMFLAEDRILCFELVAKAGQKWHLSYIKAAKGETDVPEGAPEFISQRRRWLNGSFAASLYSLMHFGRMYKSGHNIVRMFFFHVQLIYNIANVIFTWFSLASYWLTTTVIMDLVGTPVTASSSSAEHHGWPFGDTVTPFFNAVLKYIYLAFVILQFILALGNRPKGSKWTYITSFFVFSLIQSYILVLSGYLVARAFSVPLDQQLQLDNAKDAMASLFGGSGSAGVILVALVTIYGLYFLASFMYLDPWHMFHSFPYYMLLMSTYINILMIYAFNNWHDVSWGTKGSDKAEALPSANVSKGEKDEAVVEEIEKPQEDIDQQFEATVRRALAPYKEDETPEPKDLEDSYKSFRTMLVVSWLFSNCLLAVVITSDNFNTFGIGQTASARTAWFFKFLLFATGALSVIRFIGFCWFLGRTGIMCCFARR

Row | SMILES | MIC [1] | MIC ([2]; read-out: MIC100) | MIC [3] | MIC [4] | MIC [5] | MIC [6] | MIC [7] | LC100 [8] | Activity [11] | also measured
1 | CC(=O)N1CCN(c2ccc(OCC3COC(Cn4ccnc4)(c4ccc(Cl)cc4Cl)O3)cc2)CC1 (stereo not drawn) [KETOCONAZOLE] | 2 µM (≈ 1.06 µg/mL) | 0.25 µM (≈ 0.133 µg/mL) | 1 µM (≈ 0.531 µg/mL) | 0.13 µM (≈ 0.0691 µg/mL) | 0.5 µM (≈ 0.266 µg/mL) | 1 µM (≈ 0.531 µg/mL) | 0.5 µM (≈ 0.266 µg/mL) |  |  | 
2 | COC(=O)[C@@]1(C)CC[C@]2(C(=O)O)CC[C@]3(C)C(=CC[C@@H]4[C@@]5(C)C[C@H](O)[C@H](O[C@@H]6OC[C@@H](O)[C@H](O)[C@H]6O)[C@@](C)(CO)[C@@H]5CC[C@]43C)[C@@H]2C1 [PHYTOLACCOSIDE B] | 74 µM (≈ 49.2 µg/mL) |  | 74 µM (≈ 49.2 µg/mL) | 188 µM (≈ 125 µg/mL) | 74 µM (≈ 49.2 µg/mL) | 74 µM (≈ 49.2 µg/mL) | 112 µM (≈ 74.5 µg/mL) | > 188 µM | 93.4% | Activity [9]: Active; MIC ([2]; read-out: MIC): 188 µM (≈ 125 µg/mL); Activity [10]: Active; Activity [12]: Active; Activity [13]: 17%; MFC [3]: 150 µM (≈ 99.7 µg/mL); MIC50 [3]: 18 µM (≈ 12 µg/mL); MIC80 [3]: 37 µM (≈ 24.6 µg/mL); Activity [14]: 190%; MFC [6]: 150 µM (≈ 99.7 µg/mL); MIC50 [6]: 74 µM (≈ 49.2 µg/mL); MIC80 [6]: 74 µM (≈ 49.2 µg/mL); MFC [7]: 112 µM (≈ 74.5 µg/mL); MIC50 [7]: 9 µM (≈ 5.98 µg/mL); MIC80 [7]: 74 µM (≈ 49.2 µg/mL); Activity [15]: 166%; Activity [16]: 400 nm; Activity [17]: inactive; Activity [18]: 23%
3 | C[C@@H]1[C@H](O)[C@@H](C)/C=C/C=C/C=C/C=C/C=C/C=C/C=C/[C@H](O[C@@H]2O[C@H](C)[C@@H](O)[C@H](N)[C@@H]2O)C[C@@H]2O[C@](O)(C[C@@H](O)C[C@@H](O)[C@H](O)CC[C@@H](O)C[C@@H](O)CC(=O)O[C@H]1C)C[C@H](O)[C@H]2C(=O)O [AMPHOTERICIN B] | 1 µM (≈ 0.924 µg/mL) | 0.5 µM (≈ 0.462 µg/mL) | 1.62 µM (≈ 1.5 µg/mL) | 0.5 µM (≈ 0.462 µg/mL) | 0.5 µM (≈ 0.462 µg/mL) | 0.84 µM (≈ 0.776 µg/mL) | 0.27 µM (≈ 0.25 µg/mL) | 13.5 µM |  | 
4 | CCC(O)/C=C/C=C/C=C/C(=O)OC[C@H]1O[C@@H](O[C@H]2[C@H](OC(=O)/C=C/C=C/CC(O)/C(C)=C/C=C/CCC(C)CC)[C@@H](O)[C@@]3(OCc4cc(O)cc(O)c43)O[C@@H]2CO)[C@H](O)[C@@H](O)[C@H]1O (stereo partly drawn) |  |  |  |  |  |  |  |  | 5% | 

— ChEMBL document CHEMBL1140160, “Evidence for the mechanism of action of the antifungal phytolaccoside B isolated from Phytolacca tetramera Hauman” (J Nat Prod, 2008)
